Experimental data reported in publication PMC4836388 (ACS chemical biology, 2015).
Entries after “also recorded” stand apart in the source; their conditions may differ.

B1: cyanovirin-N: lectin that binds high-mannose glycans in the gp120 outer domain (protein, UniProt P81180 1-101, looked up)
Cyanovirin-N: LGKFSQTCYNSAIQGSVLTSTCERTNGGYNTSSIDLNSVIENVDGSLKWQPSNFIETCRNTQLAGSSELAAECKTRAQQFVSTKINLDDHIANIDGTLKYE

Columns and labels:
HIV-1BaL virions = assay: sulfhydryl reagent treat/wash viral infection assay; format: cell-based; conditions: HOS cells
HIV-1BaL pseudovirus [1] = assay: single-round pseudoviral infection luciferase reporter assay; format: cell-based; conditions: for inhibition of pseudotyped HIV-1BaL infection by sulfhydryl reagent: reagent not removed
[2] = tested on: pseudotyped HIV-1BaL virus; assay: virolysis assay; conditions: HIV-1BaL pseudotyped virions
HIV-1BaL pseudovirus [3] = assay: 2G12 mechanism of action infection assay; format: cell-based; conditions: ligand added after virus bound to cells at 4 °C
In short: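 HIV-1BaL.01 Env pseudovirus (pNL4-3.Luc+ R− E− backbone, made in HEK-293T, iodixanol-gradient purified) bound to prechilled HOS.T4.R5 cells (preseeded 24 h, 8000/well) 4 h at 4 °C. Cells washed twice cold, then exposed to serially diluted test antibody for 30 min steps at 4 °C and 23 °C, then 24 h at 37 °C. Medium wash; lysis at 48 h; luciferase (1 mM D-luciferin). Enfuvirtide control wells; triplicate; infection relative to virus without inhibitor.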

[4] = tested on: pseudotyped HIV-1BaL virions; assay: protein inhibition of virolysis; conditions: with 10 μM 1, 14 μM 2 or 50 μM 8 (EC80)

Molecule | virus infectivity after reagent treatment and removal (HIV-1BaL virions) | inhibition of pseudotyped HIV-1BaL infection by sulfhydryl reagent (HIV-1BaL pseudovirus [1]) | also measured
O[C@@H](CS)[C@@H](O)CS (racemic) [DTT, dithiothreitol] | did not cause significant dose-dependent reduction | inhibit | –
CC[C@H](C)[C@H](NC(=O)[C@@H](N)CCCNC(=N)N)C(=O)N[C@@H](CC(N)=O)C(=O)N[C@@H](CC(N)=O)C(=O)N[C@H](C(=O)N1C[C@@H](n2cc([C]34[CH]5[CH]6[CH]7[CH]3[Fe]6754389%10[CH]4[CH]3[CH]8[CH]9[CH]4%10)nn2)C[C@H]1C(=O)N[C@@H](Cc1c[nH]c2ccccc12)C(=O)N[C@@H](CO)C(=O)N[C@@H](CCC(=O)O)C(=O)N[C@@H](C)C(=O)N[C@@H](CCSC)C(=O)N[C@@H](CCSC)C(=O)NCCC(=O)N[C@@H](CCC(N)=O)C(=O)NCCC(=O)N[C@@H](CSC1CC(=O)N(CCC(=O)NCCCOCCOCCOCCCNC(=O)CCN2C(=O)CC(SC[C@H](NC(=O)CCNC(=O)[C@H](CCC(N)=O)NC(=O)CCNC(=O)[C@H](CCSC)NC(=O)[C@H](CCSC)NC(=O)[C@H](C)NC(=O)[C@H](CCC(=O)O)NC(=O)[C@H](CO)NC(=O)[C@H](Cc3c[nH]c4ccccc34)NC(=O)[C@@H]3C[C@H](n4cc([C]56[CH]7[CH]8[CH]9[CH]5[Fe]89765%10%11%12[CH]6[CH]5[CH]%10[CH]%11[CH]6%12)nn4)CN3C(=O)[C@@H](NC(=O)[C@H](CC(N)=O)NC(=O)[C@H](CC(N)=O)NC(=O)[C@@H](NC(=O)[C@@H](N)CCCNC(=N)N)[C@@H](C)CC)[C@@H](C)CC)C(N)=O)C2=O)C1=O)C(N)=O)[C@@H](C)CC (stereo partly drawn) [1a] | – | – | p24 release (in words) [2]: did not induce p24 release; inhibition of HIV-1 infection (in words) (HIV-1BaL pseudovirus [1]; HIV-1BaL pseudotyped virions): powerful inhibitor of HIV-1 infection, comparable to 1
NC(=O)CI [IAAm, iodoacetamide] | – | inhibit | –
O=C(O)CCP(CCC(=O)O)CCC(=O)O [TCEP, tris(2-carboxyethyl)phosphine] | did not cause significant dose-dependent reduction | inhibit | –
enfuvirtide [T20] | – | – | infection with six-helix bundle formation delayed by low temperature (HIV-1BaL pseudovirus [3]): blocked infection
B1 | – | – | inhibition of PTT-induced p24 release by protein ligand [4]: did not inhibit p24 release; also recorded: no inhibition of p24 release
